25 compounds from ChEMBL document CHEMBL1121698, “Cyclic urea and thiourea derivatives as inducers of murine erythroleukemia differentiation” (1981) can be followed below.

Common to all, as to type: functional, Mus musculus
The subject of test [1] is Friend leukemia cell line. In words: The degree of erythroid maturation was measured by assessing the proportion of benzidine-positive friend leukemia cells at a concentration of 4 mM. Summed up:
(§1)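 Friend erythroleukemia clone 745A cells seeded at 10^5 cells/mL in DMEM with 15% fetal calf serum at 37 °C, 10% CO2. Agent given at seeding, continuous exposure, twofold-graded concentrations; Me2SO positive control in each experiment. On day 6, hemoglobin-containing cells scored cytologically by staining with acid benzidine peroxide. Optimum concentration averaged from at least two experiments.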

Test [2] concerns Friend leukemia cell line. In words: Cell growth of friend erythroleukemia cells measured as percentage of control on day 6 at a concentration of 4 mM. As to conditions: at 4 mM.
The subject of test [3] is Friend leukemia cell line. In words: Percent of untreated control cell growth evaluated in friend leukemia cells on day 3 at a concentration of 4 mM. To be noted: at 4 mM.
Test [4] has as its system Friend leukemia cell line. In words: Percent of untreated control cell growth evaluated in friend leukemia cells on day 3 at a concentration of 2 mM. The method, boiled down:
(§2)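 Friend murine erythroleukemia clone 745A grown in suspension at 37 °C, 10% CO2, in DMEM with 15% fetal calf serum, streptomycin and penicillin. Agent added at seeding of exponentially growing cells (10^5 cells/mL), continuous exposure over twofold-graded concentrations. Cell numbers counted electronically on days 3 and 6, expressed relative to untreated control. At least two separate experiments.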

Test [5] deals with Friend leukemia cell line. In words: The degree of erythroid maturation was measured by assessing the proportion of benzidine-positive cells at a concentration of 2 mM. Summed up: as §1
Test [6] relates to Friend leukemia cell line. In words: Cell growth of friend erythroleukemia cells measured as percentage of control on day 6 at a concentration of 2 mM. Summed up: as §2
For test [7], the system named is Friend leukemia cell line. In words: The degree of erythroid maturation was measured by assessing the proportion of benzidine-positive cells at a concentration of 4 mM. As to conditions: at 4 mM.
For test [8], the system named is Friend leukemia cell line. Description: Percent of untreated control cell growth evaluated in friend leukemia cells on day 3 at a concentration of 105 mM. The method, boiled down: as §2
For test [9], the system named is Friend leukemia cell line. Description: Cell growth of friend erythroleukemia cells measured as percentage of control on day 6 at a concentration of 105 mM. Summed up: as §2
The subject of test [10] is Friend leukemia cell line. In words: Effect on the replication and erythroid differentiation of friend leukemia cells on day 6 at a concentration of 210 mM.
For test [11], the system named is Friend leukemia cell line. Description: The degree of erythroid maturation was measured by assessing the proportion of benzidine-positive cells at a concentration of 210 mM. Summed up:
as §1

Test [12] relates to Friend leukemia cell line. Description: Effect on the replication and erythroid differentiation of friend leukemia cells on day 3 at a concentration of 210 mM.
Test [13] deals with Friend leukemia cell line. Description: The degree of erythroid maturation was measured by assessing the proportion of benzidine-positive friend leukemia cells at a concentration of 1 mM. The method, boiled down:
as §1

Test [14] has as its system Friend leukemia cell line. Description: Percent of untreated control cell growth evaluated in friend leukemia cells on day 3 at a concentration of 1 mM. The method, boiled down:
as §2

Test [15] concerns Friend leukemia cell line. In words: Cell growth of friend erythroleukemia cells measured as percentage of control on day 6 at a concentration of 1 mM. The method, boiled down: as §2
In test [16] the test system is Friend leukemia cell line. Description: The degree of erythroid maturation was measured by assessing the proportion of benzidine-positive friend leukemia cells at a concentration of 2 mM. Summed up:
as §1

For test [17], the system named is Friend leukemia cell line. Description: The degree of erythroid maturation was measured by assessing the proportion of benzidine-positive friend leukemia cells at a concentration of 16 mM. The method, boiled down: as §1
Test [18] concerns Friend leukemia cell line. Description: Cell growth of friend erythroleukemia cells measured as percentage of control on day 6 at a concentration of 16 mM. The method, boiled down:
as §2

The test system of test [19] is Friend leukemia cell line. Description: Percent of untreated control cell growth evaluated in friend leukemia cells on day 3 at a concentration of 16 mM. Summed up: as §2
For test [20], the system named is Friend leukemia cell line. Description: Cell growth of friend erythroleukemia cells measured as percentage of control on day 6 at a concentration of 0.1-10 mM. The method, boiled down:
as §2

In test [21] the test system is Friend leukemia cell line. Description: The degree of erythroid maturation was measured by assessing the proportion of benzidine-positive friend leukemia cells at a concentration of 0.1-10 mM. Summed up: as §1
Test [22] has as its system Friend leukemia cell line. Description: Percent of untreated control cell growth evaluated in friend leukemia cells on day 3 at a concentration of 0.1-10 mM. Summed up: as §2

`O=C(N1CCCCC1)N1CCCCC1` showed a Benzidine positive cells in test [1] of 10%. The Cell growth in test [2] is on record as 33%; in test [3], 28%.
Regarding `CCN1CCCN(CC)C1=O`, the Benzidine positive cells in test [1] was found to be 70%. The Cell growth came to 127% in test [2] and 160% in [3].
Take `CN1CCCN(C)C1=O`: the Cell growth in [4] turned out to be 90%; in [6] it was 87%. The same compound registered a Benzidine positive cells in [5] of 92%.
As for `SC1=NCCCCN1`, the Cell growth in [4] is 54%; in test [6] it was 82%. This compound had a Benzidine positive cells in [5] of 42%.
With `C[S+](C)[O-]` [DIMETHYL SULFOXIDE], the Benzidine positive cells in [7] is recorded as 75%; in test [11], 94%. For the same compound, the Cell growth in [8] was found to be 70%; in test [9] it was 120%; in [10], 110%; in [12] it was 72%.
In the case of `CN(C)C(=S)N(C)C`, the Cell growth in test [4] is 123%; in test [6], 98%. The Benzidine positive cells in [5] stood at 79%.
`CCN1CCCN(CC)C1=S`: the Benzidine positive cells in test [13] was found to be 61%. For the same compound, the results for the Cell growth in [14] and in test [15] were 45% and 97%, respectively.
In [1], `CN1CCCCN(C)C1=S` displayed a Benzidine positive cells of 79%. Also, the Cell growth turned out to be 73% in test [2] and 64% in [3].
Turning to `O=C1NCCCN1`, the Benzidine positive cells in [7] is on record as 15%. In addition, the Cell growth amounted to 121% in [2] and 124% in test [3].
`CCN(CC)C(=O)N(CC)CC`: the figures for the Cell growth in [4] and in test [6] were 69% and 77%, respectively. In test [16], this compound displayed a Benzidine positive cells of 68%.
For `CCN1CCN(CC)C1=S`, the Cell growth turned out to be 60% in test [4] and 120% in test [6]. The compound further displayed a Benzidine positive cells in test [16] of 84%.
For `CN1CCCCN(C)C1=O`, the Benzidine positive cells in test [1] came out at 92%. Besides, the Cell growth in [2] is recorded as 61%; in test [3], 25%.
In turn, `CCN1CCN(CC)C1=O` registered a Benzidine positive cells in test [17] of 81%. Further, the values for the Cell growth in test [18] and in [19] were 140% and 36%, respectively.
Turning to `CCN(CC)C(=S)N(CC)CC`, the figures for the Cell growth in [20] and in [22] were under 1% and under 4%, respectively. The same compound registered a Benzidine positive cells in [21] of under 1%.
As to `CN1CCN(C)C1=S`, the Cell growth is on record as 102% in test [4] and 95% in test [6]. In addition, the Benzidine positive cells in test [5] amounted to 66%.
Compound `CN1CCN(C)C1=O` had a Benzidine positive cells in [7] of 92%. For the same compound, the Cell growth in test [2] is 73%; in test [3], 70%.
With `CN1CCCNC1=O`, the Cell growth in test [4] was determined as 46%; in test [6], 136%. Moreover, in test [5], the Benzidine positive cells came to 50%.
Regarding `CCCCN1CCCN(CCCC)C1=O`, the Cell growth is under 1% in [20] and under 5% in test [22]. The Benzidine positive cells in test [21] is given as under 1%.
As to `CN1CCCN=C1S`, the Cell growth in [4] came to 107%; in [6], 166%. This compound had a Benzidine positive cells in test [5] of 22%.
Take `S=C1NCCN1` [ETHYLENE THIOUREA]: in test [7], the Benzidine positive cells is recorded as 21%. The values for the Cell growth in test [2] and in [3] were 62% and 128%, respectively.
Take `O=C1NCCCCN1`: the Cell growth in test [4] is listed as 93%; in test [6] it was 104%. Also, the Benzidine positive cells in test [5] is given as 66%.
With `CCN1CCCCN(CC)C1=O`, the Benzidine positive cells in [1] was 31%. For the same compound, the Cell growth in [2] worked out at 131%; in [3], 40%.
`CN1CCCN(C)C1=S` yielded a Benzidine positive cells in test [7] of 83%. The results for the Cell growth in test [2] and in test [3] were 135% and 75%, respectively.
With `SC1=NCCCN1`, the Cell growth in test [4] is reported as 144%; in [6], 44%. The Benzidine positive cells in test [5] was determined as 14%.
On to `O=C1NCCN1`, for which the Benzidine positive cells in test [7] worked out at 4%. Besides, the Cell growth in test [2] was 108%; in test [3] it was 88%.
